The values that follow come from publication PMC3112262 (The Journal of surgical research, 2011).

Ends that are not written are not given here.

The subject of series [1] is hnRNPA0 in mesothelial cells. Description: Western blot, hnRNPA0 phosphorylation. It counts as cell-based, human. As to conditions: 1 ng/ml IL-1β. Put shortly: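 Human pleural mesothelial cell line grown to confluence, serum-starved 24 h, then given 1 ng/ml IL-1β with or without test compound (1000 or 3000 µM), added together, for 6 and 12 h. Lysed in urea/phosphatase-inhibitor buffer. 20 µg protein run on 12% gels, probed for phospho-hnRNPA0 (Ser84) and β-actin, detected by infrared imaging. Band intensity normalized to β-actin.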
(In general: A western blot detects proteins with antibodies after separation by electrophoresis.)

Series [2] deals with human pleural mesothelial cells (CRL-9444). The experiment in a line: IL-6 ELISA, cytokine-stimulated mesothelial cells. It counts as cell-based. As to conditions: for cytokine-induced IL-6 expression, time and dose dependence: 0.1, 1, or 10 ng/mL cytokine, 2, 6, 12, 24 h, triplicate. The method, boiled down:
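Human pleural mesothelial cells were grown in supplemented Medium199 with 10% FBS and held 24 h in serum-free medium before cytokine (IL-1β or TNF-α) and/or test compound treatment. Media IL-6 was measured by sandwich ELISA at room temperature with 300 rpm shaking and ABTS substrate. Absorbance was read at 405 nm minus 650 nm every 5 min for 50 min. Samples were run in triplicate and normalised to cell number by Hoechst 33342 DNA stain.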
Background: ELISA stands for enzyme-linked immunosorbent assay.

The test system of series [3] is kinase. As to conditions: cited from earlier work.
For series [4] the following is noted: rat.
The test system of series [5] is mesothelial cells. As to conditions: ref [37]; cited from earlier work.
Series [6] deals with human recombinant MK2 (h) (Homo sapiens, UniProt P49137). The experiment in a line: Radiometric MK2 kinase inhibition. It counts as biochemical.
Sequence of human recombinant MK2 (h) (P49137 whole entry): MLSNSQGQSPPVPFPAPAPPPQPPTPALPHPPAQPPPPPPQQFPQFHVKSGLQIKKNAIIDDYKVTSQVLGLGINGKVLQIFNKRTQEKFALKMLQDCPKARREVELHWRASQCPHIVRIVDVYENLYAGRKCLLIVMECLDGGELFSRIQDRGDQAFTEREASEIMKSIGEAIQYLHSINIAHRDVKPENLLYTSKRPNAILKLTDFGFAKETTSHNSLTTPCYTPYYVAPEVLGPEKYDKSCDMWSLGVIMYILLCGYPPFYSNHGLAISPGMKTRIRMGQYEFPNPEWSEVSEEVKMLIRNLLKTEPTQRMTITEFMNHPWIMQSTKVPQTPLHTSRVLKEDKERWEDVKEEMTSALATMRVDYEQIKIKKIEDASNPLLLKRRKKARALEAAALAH
Series [7] relates to rat colon anastomosis. Particulars: in vivo.
For series [8], the system named is rat colon anastomosis. Description: Anastomotic healing: hydroxyproline assay. It counts as in vivo. Particulars: single treatment at surgery, both time points (4 and 10 days).
The subject of series [9] is MK2. Particulars: ref [35]; cited from earlier work.
Series [10] deals with HSPB1 in human keloid fibroblasts. As to conditions: ref [36]; cited from earlier work.
The conditions of series [11]: effect of the CPP sequence; ref [37]; cited from earlier work.

With “IL-1β: interleukin-1β (Peprotech), stimulating cytokine”, in series [1] (6 h, compared to controls, normalized to β-actin), the “upregulation of phosphorylated hnRNPA0” value came out at 2 fold. In [1] (12 h), the “phosphorylation of hnRNPA0 at 12 hours” value is on record as “no longer upregulates the phosphorylation of hnRNPA0”. Also, the “IL-6 expression after six hours, all three concentrations” value in [2] (0.1, 1, 10 ng/mL IL-1β, 6 h) is “significantly increased IL-6 expression after six hours (p<0.05)”. For the same substance, in series [2], the “cytokine-induced IL-6 expression, time and dose dependence” value is “increased IL-6 expression in a time- and dose-dependent manner”. Besides, the “IL-6 expression at 24 hours, two higher concentrations” value in [2] (1 and 10 ng/mL IL-1β, 24 h) was “induced similar levels of IL-6 expression”.

On to TNF-α, for which the “IL-6 expression, 0.1 ng/mL” value in series [2] (0.1 ng/mL TNF-α) is “rarely produced significant increases in IL-6”. Besides, in [2] (1 ng/mL TNF-α, versus untreated control), the “IL-6 expression, 1 ng/mL” value was “did not always significantly upregulate IL-6 expression above the untreated control”. Also, the “cytokine-induced IL-6 expression, time and dose dependence” value in [2] was “increased IL-6 expression in a time- and dose-dependent manner”. In addition, in [2] (excluding 24-hour time point for the highest TNF-α dose), the “IL-6 induction potency relative to IL-1β” value is on record as “less potent inducer of IL-6 expression than IL-1β”.

For the substance YARAAARQARA, in series [3] (ref [38]), the “peptide specificity conferred by the CPP” value is “maximizes peptide specificity”.

Take YARAAARQARAKALARQLGVAA-NH2 [MMI-0100]: the “in vivo side effects” value in series [4] is listed as “no obvious in vivo side effects”. In series [4] (in vivo), the “animals lost from the treatment group” value is on record as “One animal was lost” and the complications of anastomosis entry is “did not cause any of these complications”. In addition, the “highest concentration used versus toxic dose for mesothelial cells” value in series [5] is recorded as “well below the toxic dose for mesothelial cells”. For the same substance, in [6], the IC50 (commonly the midpoint of a concentration-inhibition curve) was 22 µM. Further, the “anastomosis bursting pressure in words” value in series [7] is “did not significantly affect rat weight gain, anastomosis bursting pressure”. The “intestinal hydroxyproline content in words” value in [8] is “did not significantly affect rat weight gain, anastomosis bursting pressure or intestinal hydroxyproline (OHP) content at either time point”.

As for “KKKALNRQLGVAA [Hayess and Benndorf peptide]”, in series [9], the “MK2 activity in vitro” value is “does inhibit MK2 activity in vitro”.

Take WLRRIKAWLRRIKALNRQLGVAA: in [3] (effect of the CPP sequence, ref [37]), the kinase specificity result was “dramatically decreased the kinase specificity of the peptide”. The HSPB1 phosphorylation result in [10] was “inhibited HSPB1 phosphorylation in human keloid fibroblasts”. The toxicity entry in series [11] is reported as “increased its associated toxicity”.
